Assay results as given in PMC9390995 (Science Advances, 2022).

What was measured:
JAK1 = JAK1 (Homo sapiens, UniProt P23458); settings: biochemical assays; cited from earlier work
[1] = test system: p-STAT5/p-STAT6 in hPBMCs; assay: γc cytokine-stimulated STAT phosphorylation, Western blot; type: cell-based, human; settings: fig. S1
In short: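 hPBMCs in RPMI 1640 with 10% FBS at 37°C, 5% CO2, plated 5×10^5 per well. Pretreated 1 h with test compound, then stimulated with IL-2, IL-4, IL-7, IL-9, IL-15 or IL-21. Lysed in RIPA buffer with protease/phosphatase inhibitors. p-STAT5/p-STAT6 by Western blot normalized to GAPDH; three independent experiments.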

JAK2 = settings: read-out: IC50 against JAK2; cited from earlier work

JAK1, sequence (P23458 whole entry): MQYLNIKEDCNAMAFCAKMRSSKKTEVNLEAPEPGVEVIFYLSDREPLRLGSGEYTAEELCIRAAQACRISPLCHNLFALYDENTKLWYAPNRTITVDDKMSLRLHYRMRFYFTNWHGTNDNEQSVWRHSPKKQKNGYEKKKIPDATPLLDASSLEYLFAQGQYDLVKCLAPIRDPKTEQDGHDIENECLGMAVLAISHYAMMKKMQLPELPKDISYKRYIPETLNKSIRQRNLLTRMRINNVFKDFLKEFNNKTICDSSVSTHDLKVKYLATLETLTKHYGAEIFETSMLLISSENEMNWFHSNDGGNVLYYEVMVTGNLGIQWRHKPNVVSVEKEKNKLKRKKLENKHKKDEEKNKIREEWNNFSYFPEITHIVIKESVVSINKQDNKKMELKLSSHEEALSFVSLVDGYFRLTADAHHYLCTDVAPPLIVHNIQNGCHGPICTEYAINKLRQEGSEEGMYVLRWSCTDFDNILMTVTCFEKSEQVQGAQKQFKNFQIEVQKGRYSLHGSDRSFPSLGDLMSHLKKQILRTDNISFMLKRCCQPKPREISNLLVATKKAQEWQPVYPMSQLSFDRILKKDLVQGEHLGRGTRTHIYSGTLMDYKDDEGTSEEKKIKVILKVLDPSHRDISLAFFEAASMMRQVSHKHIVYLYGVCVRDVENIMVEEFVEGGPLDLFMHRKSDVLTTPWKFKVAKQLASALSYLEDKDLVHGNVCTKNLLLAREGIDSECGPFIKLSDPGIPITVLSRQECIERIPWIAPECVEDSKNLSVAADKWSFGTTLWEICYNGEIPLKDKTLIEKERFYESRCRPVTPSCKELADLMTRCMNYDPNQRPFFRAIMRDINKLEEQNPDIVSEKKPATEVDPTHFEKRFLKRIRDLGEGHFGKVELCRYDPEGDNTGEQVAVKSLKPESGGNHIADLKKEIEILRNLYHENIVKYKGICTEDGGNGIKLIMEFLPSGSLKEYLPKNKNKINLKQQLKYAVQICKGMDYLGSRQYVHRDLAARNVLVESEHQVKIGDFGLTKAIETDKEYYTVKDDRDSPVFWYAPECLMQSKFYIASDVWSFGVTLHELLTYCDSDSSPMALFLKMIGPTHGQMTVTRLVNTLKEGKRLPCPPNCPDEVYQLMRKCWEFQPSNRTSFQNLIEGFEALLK

Compound	preference for JAK1 over JAK2 (JAK1)	IL-2-induced p-STAT5 levels [1]	IC50 (JAK2)
O=C(Nc1nc2cccc(-c3ccc(CN4CCS(=O)(=O)CC4)cc3)n2n1)C1CC1 [filgotinib]	2.8 fold		
C=CC(=O)N1C[C@H](Nc2ncnc3[nH]ccc23)CC[C@@H]1C [Ritlecitinib, 1-((2S,5R)-5-((7H-pyrrolo[2,3-d]pyrimidin-4-yl)amino)-2-methylpiperidin-1-yl)prop-2-en-1-one]		potent inhibition	> 10 µM
CC[C@@H]1CN(C(=O)NCC(F)(F)F)C[C@@H]1c1cnc2cnc3[nH]ccc3n12 [upadacitinib]	2.4 fold		
